System: MS2 coat protein
Assay: apparent Kd, MS2 coat protein; higher = weaker binding; RNA-MaP array; FMN 200 µM where present
Method in brief: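 Each design was made on Illumina sequencing-chip clusters by stalled E. coli RNA polymerase and titrated with SNAP-549-labelled MS2 coat protein from 0.7 or 1.5 nM, doubling to 3 µM, in the absence and then the presence of constant ligand. The buffer was 100 mM Tris-HCl pH 7.5, 80 mM KCl, 4 mM MgCl2, BSA, DTT, yeast tRNA and Tween-20. The apparent Kd is the median of filtered per-cluster fits of binding curves, with green signal normalised to red-channel RNA signal and control-cluster median Fmax.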

[1] = designed as: ON switch for flavin mononucleotide, no ligand
[2] = ligand present: flavin mononucleotide, designed as: ON switch for flavin mononucleotide
[3] = designed as: OFF switch for flavin mononucleotide, no ligand
[4] = ligand present: flavin mononucleotide, designed as: OFF switch for flavin mononucleotide

Sequence	apparent Kd [1]	apparent Kd [2]	apparent Kd [3]	apparent Kd [4]
GCAGCACAGUAUUACAUGAGGAUCACCCAUGUCGAUUGAGAUGAGGAUAUGCAUCGAAUGAAGUUGCAGAAGGCAUUGUGCUGC	10.9 nM	5.94 nM		
UCUUUCUUUGUGAGGAUAUGCCCAAAUAAAAGCGGGCAGAAGGCACAUGAGGAUCACCCAUGUUCUGCGGUUUU			54.5 nM	486 nM
AAGGAGUUAGGAUAUGCUGCUCGUCACUUGCGUGAUGAGUAGCAGAAGGGACAUGAGGAUCACCCAUGUAAAAA			45.3 nM	21.2 nM
GCGCUUAUACAGAAGGCCAUAUACAUGAGGAUCACCCAUGUUAUUUGGUGGAGGAUAUGUUUUUUAUUACAGGUUGAUGAGCGC	7.58 nM	6.52 nM		
GCGAUUUUGUAAGGAUAUACACCAGUUUUAAGUGUAGAAGGUACUUACAUGAGGAUCACCCAUGUAUAAAUGUAUAAUAGUCGC	6.92 nM	6.87 nM		
CUGUUCCGUGUAGGAUAUGCAUAUUCCCAUUAUGCAGAAGGACAUGAGGAUCACCCAUGUAUGUUAUUAUCAUGUGUUACAUGC			44.4 nM	453 nM
CAUUAAUUCAUUAUAGUUAUUAUACAGGAUAUGUUACAUGAGGAUCACCCAUGUAUUCAUGGUAAACAGAAGGGUAAUUCUAGU			20.1 nM	19.7 nM
UCGAACGGAAACAAAGUCUUCGGACAUGAGGAUCACCCAUGUAAGGAUAUGCCUACUAAAAGUAGGCAGAAGGUACGCGUUCGA			22.1 nM	51.1 nM
GUGCGCGGCUAGGAUAUUGUGGGUUUUUGUCUGCGAGAAGGUGCCACAUGAGGAUCACCCAUGUGGUGUUGCUC			24.1 nM	30 nM
UCUCGUUUCGCAGGAUAUGCUGGUCGGAAAUAAACCGGCCACAUGAGGAUCACCCAUGUGCCACAGCAGAAGGGUGACACUAGA	527 nM	53.9 nM		
GCAGGAAAACUUGGUACAUGAGGAUCACCCAUGUAAAGCGGCAGAAGGGCGAUGUUAUGUAUAACGCAGGAUAUGCAGCGGAAU	46.4 nM	18.1 nM		
CGCUACUGCCAGAAGGACAUGAGGAUCACCCAUGUAGGAUAUGGGUGUCGAGGACCAGUGUAGAGAAACUACGCUACAGUAGCG	958 nM	57.6 nM		
GUACUGUAGUGAGGAUAUACGAGUUCGAUAGAACGGCGAUCCAAUUAUACAUGAGGAUCACCCAUGUAGAAGGCACUUCAGUAC			8.88 nM	50 nM
AUGAGUAAAGCAGGAUAUCUAUUGUCUCUGUAACAUGAGGAUCACCCAUGUAGAGAAGGGCUUAGUCAUACACUUCGAAGUUGA			9.13 nM	10.1 nM
UGCAAAAUUGCAACAUGAGGAUCACCCAUGUCUGGGUUGGCCAAGGAUAUGCUUCUAAUCCUAGUGCAGAAGGUGGAAACUCAU	201 nM	530 nM		
UGUCGGAGCAGAGGAUAUUACAUGAGGAUCACCCAUGUAUGAACCAAUAGCUGGAAACAGCAAUGUAAGAAGGGUGCUCCGACA			6.09 nM	13.2 nM
CUAUUCCGAGGAUAUACAUGAGGAUCACCCAUGUCGGGCCUCCGCGUUUAGCGCCUCAGUAGAAGGCGGGUUUC			19.1 nM	25.4 nM
GUGCCUAACUAGAAGGCAGUAUGCAAAGCAUUCUGAGGAUAUGGGUUCCGGAAACGGACAUGAGGAUCACCCAUGUGGCACAAA	312 nM	20.3 nM		
CAGAACGUCUGAUGAGACCCGCGGCAGGAUAUGCCUGACGUGGACAUGAGGAUCACCCAUGUAAGGCAGAAGGGCCGUUCAGUG			23 nM	95.5 nM
UGAUCGAGAGAUCUUAGAUUCUGGUAGGAUAUACAUAAAAUGCGCUUUACAUGAGGAUCACCCAUGUAGAAGGACUAGAGUCUA			7.54 nM	9.8 nM
AUGCUUCACACAGGAUAUACAUGAGGAUCACCCAUGUGUCCUCCGUAGCUGACACCAGCUACGCUGUAGAAGGGUGUGAAGCAU			261 nM	201 nM
CGUAGGAUCCAGAAGGCAUGAACAUGAGGAUCACCCAUGUGAAAAGACAUGAGGAUAUGGAUCCUACGAAAAGUGCGAAAGCAC	5.53 nM	5.47 nM		
GGGAUAGGAGGAUAUGUUCUAGCUCACAUGAGGAUCACCCAUGUGGUGUCCGUUGGUAGCGCAGAAGGCUUACCUA			792 nM	662 nM
GUAGCAUACCGAGGAUAUUCAUAUAGGAAACUAACAUGAGGAUCACCCAUGUGGCGAAAGCCUUGGGAGAAGGCGGAAUGCUAC	408 nM	29.2 nM		

Sequence	apparent Kd [1]	apparent Kd [2]	apparent Kd [3]	apparent Kd [4]
AUUUAAUUUAGCGAGAUCACAUGAGGAUCACCCAUGUAUAUAUAGGAUAUCAGCUCGUUUAGAGCUGAGAAGGAUAUAUACCGC			89.8 nM	147 nM
AUAUUAUAGAUCCAUUUAUUCAACAUGAGGAUCACCCAUGUGCAGGAUAUCGUGUGUUUUAUAAACGAGAAGGGCAAAUUCAUU			31.9 nM	96.7 nM
AACACUUAAAAGUGAGGCGAUAGGUAGGAUAUACAUGAGGAUCACCCAUGUAUGGGCUAUCUGCGGUAGAAGGACCUCUGGCCC			6.44 nM	8.84 nM
GACUAGGCAGGAUAUACAUGAGGAUCACCCAUGUGUCUGCGUUAAGCACGUGAAGACGGUAGAAGGGCCUACAC			14.4 nM	18.1 nM
GGUCCUUCUGUUAGGAUAUGCUUUGGGCUUCCGCAGUAGAAGGAACAUGAGGAUCACCCAUGUCCGAUGCCGUA			65.3 nM	84.4 nM
GUAGCAUACCGAGGAUAUUCCGGGCAUAAAUAAACAUGAGGAUCACCCAUGUGGCGAAAGCCUAGGGAGAAGGCGGAAUGCUAC	15.2 nM	13.6 nM		
UGUCGGAGCAGAGGAUAUUACAUGAGGAUCACCCAUGUAUGAACCUAUAGCUGGAAACAGCAAUGUAAGAAGGCUGCUCCGACA			23.5 nM	338 nM
AAGAAGUCAGGAUAUGCUGCUCGUCACUUGCGUGAUGAGUAGCAGAAGGGACAUGAGGAUCACCCAUGUGGAGA			114 nM	241 nM
GCGUCAGAAUUAAUUGUGACAGGCAGAAGGCUAUAUCUUAUGUUAGACAUGAGGAUCACCCAUGUAGAGGAUAUGCAGUUACAC			7.77 nM	17 nM
AGGAAGUGAGGAUAUGCAUCAUAUAGUGGACGCUAUAGAAUGUAGAAGGCACAUGAGGAUCACCCAUGUUUAAA			30.2 nM	29.3 nM
UUAUGUUUUGUAGGAUAUCAUUAGAUUUGUAUUUUAAUUGUAAUUUAGAUAUGAGAAGGACAUUUACAUGAGGAUCACCCAUGU			14.7 nM	10.7 nM
AAAAAGGUAGGAUAUACGAAAAAAAAGGGUAGAAAAAAAACACAUGAGGAUCACCCAUGUAGAAGGACCAAAAA			27.4 nM	63 nM
AUCAGCUCGUCAGGAUAUACGUCCCUGCGUCAGCAGUGUGGUAAGAUCACAUGAGGAUCACCCAUGUAGAAGGGACGAGCUGAU			22.9 nM	312 nM
UUAAAACGUGUGAGGAUAUCGAGAGUAGCUGAUCUCGAGAAGGCACAUGAGGAUCACCCAUGUGGCCUGCACCG			14.6 nM	14.7 nM
AGAAACUACGAGAAGGACAUGUGGUCCAAAACAAACAUGAGGAUCACCCAUGUAGGAUAUCGUAGUUUCAGGAUCGUGAGAUCA			284 nM	61.8 nM
CCUACGUGAGGAUAUGCAACUAACACGUUAGACAAAUAGUUGCAGAAGGCACAUGAGGAUCACCCAUGUGAACC			29.8 nM	34.9 nM
CGUACUCAAGUGAGGAUAUUGUCUCGGAUACGAAACAAGAAGGCACAUGAGGAUCACCCAUGUAGAGAGUACGA			16.2 nM	14.3 nM
GAAAACAGAGGAUAUACAUGAUUAUGACGAAAGUCAUAAAAACAUGAGGAUCACCCAUGUAGAAGGCUGAAGAA			185 nM	201 nM
GUCUCAGCUGAGGAUAUAUUCUCCCUUGAGGGAAUAGAAGGCAGUACAUGAGGAUCACCCAUGUGGUUCGUUUG			122 nM	327 nM
UUCUUGCAAGGAUAUGAUUUAAGUAACAUGAGGAUCACCCAUGUUUUUCCGUUGUUAUGUUCAGAAGGUGCGUGAU			55.8 nM	63.3 nM
GUAGUGUAGUGAGGAUAUACGAGAUCGAUAGAUCGGCGAUCCAUUAAUACAUGAGGAUCACCCAUGUAGAAGGCACUUCACUAC			6.01 nM	70.7 nM
AAAAAGUCAGGAUAUGCGAAGGCGUCUGAUAGACGAGGCUAGCAGAAGGGACAUGAGGAUCACCCAUGUGGAAA			79.4 nM	135 nM
ACGUAUCGUGUAGGAUAUGACCCAGGAAACUGGUCAGAAGGACAUGAGGAUCACCCAUGUAGAGUAUGUUAGGAUGACGUAUGC			42.5 nM	305 nM
UAAAAGUCAGGAUAUGCGAGAGAUUGAAGUGUGGCAAGGUAGCAGAAGGGACAUGAGGAUCACCCAUGUGUGGC			52.4 nM	115 nM

Reference: the EternaBench riboswitch data
